An excerpt weighted towards active compounds, which were near 2.3% of everything screened.
Arrestin-AP2 inh = inhibitors of beta-arrestin/AP2 binding, primary screen, biochemical, GPCR trafficking, flow cytometry. beta-arrestin 1 C-terminal peptide binding to AP2 beta2-adaptin appendage (human). FITC-arrestin peptide / GST-AP2 beads; AP2 beta2 appendage carries R879A mutation. inhibition, % at 10 µM. 340,000 compounds, 0.31% hits;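 active = inhibition above a set limit, near 3 SD of compounds lacking own fluorescence, cut at about 54% in these data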
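System: GST-tagged AP2 beta2-adaptin appendage (R879A) on 4 µm glutathione beads / Reagent: FITC-arrestin peptide, 50 nM / Detection: HyperCyt-sampled flow cytometry, FL1 channel, ex 488/em 535 nm / Timing: 12 min plus 1 h, RT / Buffer or medium: PBS plus Tween 20 (0.05%) and BSA (0.1%)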
MEKK3 PB1 HTS = modulators of MEKK3-MEK5 PB1 binding, primary screen, biochemical, wildtype MEKK3, multiplex bead flow cytometry, Alexa488-MEK5; Mitogen-activated protein kinase kinase kinase 3 (Homo sapiens), Q99759; bead-based flow cytometry, Alexa488-MEK5 binding to MEKK3; actives lie on both sides; 0 = blocked by unlabeled MEK5, 100 = vehicle; binding response (% of control), % at 10 µM; 290,000 compounds, 1.4% hits; AID 1529, 2009;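 active = binding response more than 3 SD above or below the average of its plate-row segment, actives on both sides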;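 also: Alexa488 bead fluorescence after subtracting the streptavidin-only scavenger bead signal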
Target sequence (Q99759 whole entry, looked up): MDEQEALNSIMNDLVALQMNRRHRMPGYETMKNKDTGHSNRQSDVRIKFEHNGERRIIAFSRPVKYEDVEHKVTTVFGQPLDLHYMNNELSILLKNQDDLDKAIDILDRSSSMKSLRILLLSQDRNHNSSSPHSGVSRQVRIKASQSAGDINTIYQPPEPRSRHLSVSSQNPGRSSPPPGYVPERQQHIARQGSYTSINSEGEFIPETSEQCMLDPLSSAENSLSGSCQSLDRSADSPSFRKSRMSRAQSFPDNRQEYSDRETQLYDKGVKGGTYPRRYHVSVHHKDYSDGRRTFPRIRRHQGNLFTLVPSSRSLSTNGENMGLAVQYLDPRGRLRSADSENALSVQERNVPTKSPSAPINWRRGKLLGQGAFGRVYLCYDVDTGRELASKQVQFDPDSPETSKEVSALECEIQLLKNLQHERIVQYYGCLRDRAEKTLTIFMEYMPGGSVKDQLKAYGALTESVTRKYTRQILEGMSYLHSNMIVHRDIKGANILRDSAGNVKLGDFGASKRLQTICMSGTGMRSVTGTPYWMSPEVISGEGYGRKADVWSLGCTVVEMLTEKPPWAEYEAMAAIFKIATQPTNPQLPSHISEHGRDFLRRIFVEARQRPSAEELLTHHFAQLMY
MEKK2 mut-MEK5 = MEK5 binding signal on mutant MEKK2 PB1, primary screen, biochemical, multiplex bead flow cytometry, Alexa488-MEK5; Alexa488-MEK5 binding to MEKK2 mutant; percent response, % at 10 µM; 290,000 compounds, 0.35% hits; AID 1530, 2009; in the data active = percent response above about 24%, passing the limit was not always enough
MEKK2wt PB1 HTS = modulators of MEK5 binding to wildtype MEKK2, primary screen, biochemical, multiplex bead flow cytometry, Alexa488-MEK5; Alexa488-MEK5 binding to MEKK2 WT; actives lie on both sides; 290,000 compounds, 1.1% hits; AID 1531, 2009; binding response (% of control), % at 10 µM; Mitogen-activated protein kinase kinase kinase 2 (Homo sapiens), Q9Y2U5; in the data active = binding response below about 67% or above about 130%
MEKK2wt confirm = modulators of MEK5 binding to wildtype MEKK2, confirmation, biochemical, single concentration, multiplex bead flow cytometry; 5,900 compounds, 2.4% hits; AID 1892, 2009; binding response (% of control), % at 10 µM; Alexa488-MEK5 binding to MEKK2 WT; actives lie on both sides; shares compounds with MEKK3 PB1 HTS; in the data active = binding response below about 16% or above about 210%; inactive = in between
MEKK2mut-MEK5 = mutant MEKK2 PB1-MEK5 binding signal retest – biochemical, single concentration, multiplex bead flow cytometry, confirmation. 5,900 compounds, 2% hits. percent response, % at 10 µM. Alexa488-MEK5 binding to MEKK2 mutant. shares compounds with MEKK3 PB1 HTS; in the data active = percent response mostly above about 71%, no sharp cut-off; inactive = mostly below about 38%;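 also: higher means compound restores mutant binding toward wildtype level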
MEKK3 confirm = MEKK3 wild-type PB1 binding to MEK5, inhibitors, confirmation, biochemical, bead multiplex flow cytometry, single concentration, wildtype; shares compounds with MEKK3 PB1 HTS; Alexa488-MEK5 binding to MEKK3; active compounds read low; binding response (% of control), % at 10 µM; 5,900 compounds, 1.8% hits;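 active = binding response below 72% of control, or above a set upper limit, though filed actives all read lower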;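 also: lower values mean stronger disruption of MEK5 binding to MEKK3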
Large screens that a line does not name were inactive (follow-up assays come after a bar, where shown); [ ] = another dose, or the depositor's remark.

O=C(C[n+]1cc(-c2ccc(Cl)c(Cl)c2)n2c1CCC2)N1c2ccccc2Sc2ccccc21	MEKK2 mut-MEK5 55, MEKK2wt PB1 HTS 221 (no result: Arrestin-AP2 inh) | MEKK2wt confirm inactive | MEKK2mut-MEK5 inactive | MEKK3 confirm inactive
CC(=O)Nc1ccc(NC(=O)CSc2ccc3nnc(-c4cccnc4)n3n2)cc1	none
Oc1ccc(Cc2ccc(Cl)cc2)c(O)c1	none
CCS(=O)(=O)Nc1cccc(C2=NN(S(=O)(=O)CC)C(c3ccccc3)C2)c1 (configuration not stated)	MEKK2 mut-MEK5 355, MEKK2wt PB1 HTS 142 | MEKK2wt confirm inactive | MEKK2mut-MEK5 inactive | MEKK3 confirm inactive
COc1ccc2nc(NC(=O)Cn3cnc4ccccc4c3=O)sc2c1	MEKK3 PB1 HTS 68.0[inhibitor], MEKK2wt PB1 HTS 49.0[inhibitor] | MEKK2wt confirm inactive | MEKK2mut-MEK5 inactive | MEKK3 confirm inactive
COc1cc2c(C(=O)NCCCN3CCN(c4cccc(Cl)c4)CC3)cn(C)c(=O)c2cc1OC	MEKK3 PB1 HTS 127.0, MEKK2wt PB1 HTS 146.0 | MEKK2wt confirm inactive | MEKK2mut-MEK5 inactive | MEKK3 confirm inactive
CCOc1ccc(OCC(=O)OCC(=O)N2CCN(S(=O)(=O)c3ccc(C)cc3C)CC2)cc1	none (no result: MEKK3 PB1 HTS, MEKK2 mut-MEK5, MEKK2wt PB1 HTS)
Cc1cccc(C2c3[nH]c4ccccc4c3CCN2C(=O)c2noc3c2CCCC3)n1 (configuration not stated)	none
Cc1oc2c(CN3CCCC3)c(O)ccc2c(=O)c1-c1ccc(Cl)cc1	none
O=C(CN1C(=O)NC2NC(=O)NC21)NN=C1CCCC1 (configuration not stated)	MEKK3 PB1 HTS 150.0 | MEKK2wt confirm inactive | MEKK2mut-MEK5 inactive | MEKK3 confirm inactive
CC(=O)CSc1ccc(C(=O)O)cn1	none
C#CCOCCOCCOCCNc1nc(N2CCN(C(=O)[C@H](Cc3ccc(O)cc3)n3cc([C@@H](N)C(C)CC)nn3)CC2)nc(N2CCN(C(=O)[C@H](Cc3cc4ccccc4[nH]3)n3cc([C@@H](N)C(C)CC)nn3)CC2)n1 (some centres not stated)	MEKK2 mut-MEK5 59, MEKK2wt PB1 HTS 208 | MEKK2wt confirm inactive | MEKK2mut-MEK5 inactive | MEKK3 confirm inactive
Cc1sc(NC(=O)c2ccccc2)c(C(c2ccccn2)N2CCN(CCO)CC2)c1C (configuration not stated)	MEKK3 PB1 HTS 140 | MEKK2wt confirm 1.0[inhibitor] | MEKK2mut-MEK5 inactive | MEKK3 confirm 2.0
CCCC1SCC(C)(C)NC1=O (configuration not stated)	none (no result: MEKK3 PB1 HTS, MEKK2 mut-MEK5, MEKK2wt PB1 HTS)
CCOc1ccc(C(=O)Nc2ccc(N3CCCC3)cc2)cc1	none
CCCSCCCNC(=O)CN1C(=O)COc2ccc(S(=O)(=O)N3CCCC3)cc21	none
CCN1CCN(Cc2ccc(NC(=O)c3cc(NC(=O)c4cc(C)on4)cc(OC)c3)cc2C(F)(F)F)CC1	MEKK2 mut-MEK5 30, MEKK2wt PB1 HTS 193 | MEKK2wt confirm inactive | MEKK2mut-MEK5 inactive | MEKK3 confirm inactive
C[N+]1(CC(=O)NNc2c3ccccc3nc3ccccc23)CCOCC1	none (no result: Arrestin-AP2 inh)
COc1cc(/C=C2\C(=O)NN(c3ccccc3)C2=O)ccc1OCC(N)=O	MEKK3 PB1 HTS 134 (no result: Arrestin-AP2 inh) | MEKK2wt confirm inactive | MEKK2mut-MEK5 inactive | MEKK3 confirm inactive
Cc1ccccc1Nc1nc(NCc2ccco2)c2ccccc2n1	MEKK2wt PB1 HTS 149 | MEKK2wt confirm inactive | MEKK2mut-MEK5 inactive | MEKK3 confirm inactive
O=C(Nc1ccccc1OC(F)F)c1ccc(-n2cncn2)c([N+](=O)[O-])c1	none (no result: MEKK3 PB1 HTS, MEKK2 mut-MEK5, MEKK2wt PB1 HTS)
CCN(CC)CCOC(=O)c1ccc(N/C=C(/C#N)c2nc(-c3ccc4c(c3)OCO4)cs2)cc1	MEKK3 PB1 HTS 22[inhibitor], MEKK2wt PB1 HTS 58[inhibitor] | MEKK2wt confirm inactive | MEKK2mut-MEK5 inactive | MEKK3 confirm 39

Screens as filed in PubChem.
